Columns and labels:
[1] = target: T1, C-C chemokine receptor type 2 (Homo sapiens, UniProt P41597); assay: Concentration required to inhibit [125I]MCP-1 binding to Chemokine receptor 2B
Outline: (§1)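 Radioligand binding with THP-1 cells as the receptor source and human 125I-MCP-1 as the tracer. Inhibition of tracer binding by test compounds was measured.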
Target sequence in this assay (P41597 whole entry): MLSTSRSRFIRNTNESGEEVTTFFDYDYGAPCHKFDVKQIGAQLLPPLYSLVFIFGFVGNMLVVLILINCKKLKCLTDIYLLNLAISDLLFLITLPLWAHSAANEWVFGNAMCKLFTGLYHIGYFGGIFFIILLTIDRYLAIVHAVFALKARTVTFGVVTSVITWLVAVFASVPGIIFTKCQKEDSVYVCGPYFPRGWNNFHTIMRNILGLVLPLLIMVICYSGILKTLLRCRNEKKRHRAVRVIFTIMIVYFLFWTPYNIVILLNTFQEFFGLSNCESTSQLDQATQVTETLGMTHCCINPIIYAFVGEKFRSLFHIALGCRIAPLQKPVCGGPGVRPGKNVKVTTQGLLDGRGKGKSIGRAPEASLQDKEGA

[2] = target: T1, C-C chemokine receptor type 2; conditions: 10 uM
Target sequence in this assay (P41597 whole entry, looked up): as the sequence (P41597 whole entry) above

[3] = target: T1, C-C chemokine receptor type 2; assay: Inhibition of [125I]MCP-1 binding to Chemokine receptor 2B; not active; outline: as §1
Target sequence in this assay (P41597 whole entry): as above

Compound: O=C(CCCC(=O)c1ccccc1)NC1CCN(Cc2ccc(Cl)cc2)C1 (stereo not given)
- IC50 [1]: 11 µM

Compound: O=C(CCNC(=O)c1ccccc1)NCC1CCN(Cc2ccc(Cl)cc2)CC1
- IC50 [1]: 64 µM

Compound: O=C(CCNC(=O)c1ccccc1)NC1CCCN(Cc2ccc(Cl)cc2)C1 (stereo not given)
- IC50 [1]: 74 µM

Compound: Cc1csc(C(=O)NNC(=O)CN2CCC(NCCC(c3ccccc3)c3ccccc3)C2)c1 (stereo not given)
- IC50 [1]: 17 µM

Compound: O=C(CCNC(=O)c1ccccc1)NCC1CCCN1Cc1ccc(Cl)cc1 (stereo not given)
- IC50 [1]: 40 µM

Compound: O=C(CNC(=O)c1cccc(C(F)(F)F)c1)NC[C@@H]1CCCN1Cc1ccc(Cl)cc1
- IC50 [1]: 3.1 µM

Compound: O=C(CNC(=O)c1cccc(C(F)(F)F)c1)N[C@@H]1CCN(Cc2ccc(Cl)cc2)C1
- inhibition [2]: 49%
- IC50 [1]: 0.18 µM

Compound: Cc1csc(C(=O)NNC(=O)CN2CCCC2CNCCC(c2ccccc2)c2ccccc2)c1 (stereo not given)
- IC50 [1]: 26 µM

Compound: O=C(CNC(=O)c1ccccc1)NC1CCCN(Cc2ccc(Cl)cc2)C1 (stereo not given)
- IC50 [3]: Not Active

Compound: O=C(CNC(=O)c1cccc(C(F)(F)F)c1)NCC1CCCN1Cc1ccc(Cl)cc1 (stereo not given)
- IC50 [1]: 2.3 µM

Compound: Cc1csc(C(=O)NNC(=O)CNC2CCN(CCC(c3ccccc3)c3ccccc3)C2)c1 (stereo not given)
- IC50 [1]: 33 µM

Compound: O=C(CNC(=O)c1cccc(C(F)(F)F)c1)N[C@H]1CCN(Cc2ccc(Cl)cc2)C1
- IC50 [1]: 1.2 µM

Compound: O=C(CCNC(=O)c1ccccc1)NC1CCN(Cc2ccc(Cl)cc2)C1 (stereo not given)
- IC50 [1]: 22 µM

Compound: O=C(CCCC(=O)c1ccccc1)NCC1CCN(Cc2ccc(Cl)cc2)CC1
- IC50 [1]: 50 µM

Compound: O=C(CNC(=O)c1ccccc1)NC1CCN(Cc2ccc(Cl)cc2)C1 (stereo not given)
- IC50 [1]: 42 µM

Compound: O=C(CNC(=O)c1cccc(C(F)(F)F)c1)NC[C@H]1CCCN1Cc1ccc(Cl)cc1
- IC50 [1]: 0.57 µM

Compound: O=C(CNC(=O)c1cccc(C(F)(F)F)c1)NCC1CCN(Cc2ccc(Cl)cc2)CC1
- IC50 [1]: 0.7 µM

Compound: Cc1cccc(C(=O)NCC(=O)NCC2CCCN2Cc2ccc(Cl)cc2)c1 (stereo not given)
- IC50 [1]: 14 µM

Compound: Cc1cccc(C(=O)NCC(=O)NCC2CCN(Cc3ccc(Cl)cc3)CC2)c1
- IC50 [1]: 5.5 µM

Compound: O=C(CNC(=O)c1ccccc1)NCC1CCCN1Cc1ccc(Cl)cc1 (stereo not given)
- IC50 [1]: 66 µM

Compound: Cc1cccc(C(=O)NCC(=O)NC2CCCN(Cc3ccc(Cl)cc3)C2)c1 (stereo not given)
- IC50 [1]: 17 µM

Compound: O=C(CNC(=O)c1ccccc1)NCC1CCN(Cc2ccc(Cl)cc2)CC1
- IC50 [1]: 11 µM

Compound: Cc1cccc(C(=O)NCC(=O)NC2CCN(Cc3ccc(Cl)cc3)C2)c1 (stereo not given)
- IC50 [1]: 6.9 µM

Compound: Cc1csc(C(=O)NNC(=O)CN2CCC(NCc3ccc(Cl)cc3)C2)c1 (stereo not given)
- IC50 [1]: 7.8 µM

Compound: O=C(CCCC(=O)c1ccccc1)NCC1CCCN1Cc1ccc(Cl)cc1 (stereo not given)
- IC50 [1]: 19 µM

Compound: O=C(CNC(=O)c1cccc(C(F)(F)F)c1)NC1CCCN(Cc2ccc(Cl)cc2)C1 (stereo not given)
- IC50 [1]: 0.66 µM

Compound: O=C(CNC(=O)c1cccc(C(F)(F)F)c1)NC1CCN(Cc2ccc(Cl)cc2)C1 (stereo not given)
- IC50 [1]: 0.37 µM

Compound: Cc1csc(C(=O)NNC(=O)CNC2CCN(Cc3ccc(Cl)cc3)C2)c1 (stereo not given)
- IC50 [1]: 41 µM

Compound: O=C(CCCC(=O)c1ccccc1)NC1CCCN(Cc2ccc(Cl)cc2)C1 (stereo not given)
- IC50 [1]: 87 µM

Source: ChEMBL document CHEMBL1138004, “Small molecule antagonists of the CCR2b receptor. Part 2: Discovery process and initial structure-activity relationships of diamine derivatives” (Bioorg Med Chem Lett, 2004)
